Activity calls are given as the source filed them. No cut-off for these calls is given here.
Columns and labels:
Format in all cases: functional, organism-based
Streptococcus pneumoniae [1] = assay: Antimicrobial activity against erythromycin-susceptible Streptococcus pneumoniae ATCC 49619 by broth microdilution method
Method in brief: (§1)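 MIC by broth microdilution following NCCLS recommendations. Strains used as erythromycin-susceptible clinical or reference isolates: S. pneumoniae ATCC 49619 and 07H252, S. pyogenes 07U084 and 07U086. Resistant comparison strains came from MOHNARIN, China. Value reported as minimum inhibitory concentration.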

Streptococcus pneumoniae [2] = assay: Antimicrobial activity against erythromycin-susceptible Streptococcus pneumoniae 07H252 by broth microdilution method; method in brief: as §1
Streptococcus pneumoniae [3] = assay: Antimicrobial activity against erythromycin-resistant Streptococcus pneumoniae 07Z001 by broth microdilution method
Method in brief: (§2)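 MIC by broth microdilution as recommended by NCCLS. Strains are constitutively erythromycin-resistant clinical isolates supplied by the Ministry of Health National Antimicrobial Resistance Investigation Net (MOHNARIN, China).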

Streptococcus pneumoniae [4] = assay: Antimicrobial activity against erythromycin-resistant Streptococcus pneumoniae 05Z006 by broth microdilution method; method in brief: as §2
Streptococcus pyogenes [5] = assay: Antimicrobial activity against erythromycin-susceptible Streptococcus pyogenes 07U084 by broth microdilution method; method in brief: as §1
Streptococcus pyogenes [6] = assay: Antimicrobial activity against erythromycin-susceptible Streptococcus pyogenes 07U086 by broth microdilution method; method in brief: as §1
Streptococcus pyogenes [7] = assay: Antimicrobial activity against erythromycin-resistant Streptococcus pyogenes 07Z011 by broth microdilution method; method in brief: as §2
Streptococcus pyogenes [8] = assay: Antimicrobial activity against erythromycin-resistant Streptococcus pyogenes 07Z014 by broth microdilution method; method in brief: as §2
Streptococcus pyogenes [9] = assay: Antimicrobial activity against erythromycin-resistant Streptococcus pyogenes 07Z016 by broth microdilution method; method in brief: as §2

SMILES	Activity (Streptococcus pneumoniae [1])	Activity (Streptococcus pneumoniae [2])	Activity (Streptococcus pneumoniae [3])	Activity (Streptococcus pneumoniae [4])	Activity (Streptococcus pyogenes [5])	Activity (Streptococcus pyogenes [6])	Activity (Streptococcus pyogenes [7])	Activity (Streptococcus pyogenes [8])	Activity (Streptococcus pyogenes [9])
CC[C@H]1OC(=O)[C@H](C)[C@@H](OC(=O)Cc2cccnc2)[C@H](C)[C@@H](O[C@@H]2O[C@H](C)C[C@H](N(C)C)[C@H]2O)[C@@](C)(OC)C[C@@H](C)C(=O)[C@H](C)[C@H]2N(CCCSc3nc4ccc(OC)nc4[nH]3)C(=O)O[C@]12C	Active	Active	Active	Active	Active	Active	Active	Active	Active
CC[C@H]1OC(=O)[C@H](C)[C@@H](OC(=O)Cc2cccnc2)[C@H](C)[C@@H](O[C@@H]2O[C@H](C)C[C@H](N(C)C)[C@H]2O)[C@@](C)(OC)C[C@@H](C)C(=O)[C@H](C)[C@H]2N(CCCCSc3nc4ccc(OC)nc4[nH]3)C(=O)O[C@]12C	Active	Active	Active	Active	Active	Active	Active	Active	Active
CC[C@H]1OC(=O)[C@H](C)C(=O)[C@H](C)[C@@H](O[C@@H]2O[C@H](C)C[C@H](N(C)C)[C@H]2O)[C@@](C)(OC)C[C@@H](C)C(=O)[C@H](C)[C@H]2N(CCCSc3nc4ccc(OC)nc4[nH]3)C(=O)O[C@]12C	Active	Active	Active	Active	Active	Active	Active	Active	Active
CC[C@H]1OC(=O)[C@H](C)[C@@H](OC(=O)Cc2ccc3c(c2)OCO3)[C@H](C)[C@@H](O[C@@H]2O[C@H](C)C[C@H](N(C)C)[C@H]2O)[C@@](C)(OC)C[C@@H](C)C(=O)[C@H](C)[C@H]2N(CCCCSc3nc4ccc(OC)nc4[nH]3)C(=O)O[C@]12C	Active	Active	Active	Active	Active	Active	Active	Active	Active
CC[C@H]1OC(=O)[C@H](C)[C@@H](OC(=O)Cc2ccc3c(c2)OCO3)[C@H](C)[C@@H](O[C@@H]2O[C@H](C)C[C@H](N(C)C)[C@H]2O)[C@@](C)(OC)C[C@@H](C)C(=O)[C@H](C)[C@H]2N(CCCSc3nc4ccc(OC)nc4[nH]3)C(=O)O[C@]12C	Active	Active	Active	Active	Active	Active	Active	Active	Active
CC[C@H]1OC(=O)[C@H](C)[C@@H](O[C@H]2C[C@@](C)(OC)[C@@H](O)[C@H](C)O2)[C@H](C)[C@@H](O[C@@H]2O[C@H](C)C[C@H](N(C)C)[C@H]2O)[C@](C)(OC)C[C@@H](C)C(=O)[C@H](C)[C@@H](O)[C@]1(C)O	Active	Active	inactive	inactive	Active	Active	inactive	inactive	inactive
CC[C@H]1OC(=O)[C@H](C)C(=O)[C@H](C)[C@@H](O[C@@H]2O[C@H](C)C[C@H](N(C)C)[C@H]2O)[C@](C)(OC)C[C@@H](C)C(=O)[C@H](C)[C@H]2N(CCCCn3cnc(-c4cccnc4)c3)C(=O)O[C@]12C	Active	Active	Active	Active	Active	Active	Active	Active	Active
CC[C@H]1OC(=O)[C@H](C)[C@@H](O[C@H]2C[C@@](C)(OC)[C@@H](O)[C@H](C)O2)[C@H](C)[C@@H](O[C@@H]2O[C@H](C)C[C@H](N(C)C)[C@H]2O)[C@](C)(O)C[C@@H](C)CN(C)[C@H](C)[C@@H](O)[C@]1(C)O	Active	Active	inactive	inactive	Active	Active	inactive	inactive	inactive

Reference: ChEMBL document CHEMBL1152401, “Synthesis of novel macrolide derivatives with imidazo[4,5-b]pyridinyl sulfur contained alkyl side chains and their antibacterial activity” (Bioorg Med Chem Lett, 2009)
